Measured values from ChEMBL document CHEMBL3808280, “GroEL/ES inhibitors as potential antibiotics” (Bioorg Med Chem Lett, 2016).

Columns and labels:
E. coli GroEL/ES [1] = molecular target: T1, E. coli GroEL/ES (Escherichia coli, UniProt P0A6F5); experiment: (§1) Inhibition of Escherichia coli GroEL/GroES using Escherichia coli GroEL expressed in Escherichia coli DH5alpha cells and Escherichia coli GroES expressed in Escherichia coli BL21(DE3) cells assessed as reduction in pig heart native refolded MDH-mediated NADH production by micro plate reader analysis
T1 sequence (P0A6F5 whole entry, looked up): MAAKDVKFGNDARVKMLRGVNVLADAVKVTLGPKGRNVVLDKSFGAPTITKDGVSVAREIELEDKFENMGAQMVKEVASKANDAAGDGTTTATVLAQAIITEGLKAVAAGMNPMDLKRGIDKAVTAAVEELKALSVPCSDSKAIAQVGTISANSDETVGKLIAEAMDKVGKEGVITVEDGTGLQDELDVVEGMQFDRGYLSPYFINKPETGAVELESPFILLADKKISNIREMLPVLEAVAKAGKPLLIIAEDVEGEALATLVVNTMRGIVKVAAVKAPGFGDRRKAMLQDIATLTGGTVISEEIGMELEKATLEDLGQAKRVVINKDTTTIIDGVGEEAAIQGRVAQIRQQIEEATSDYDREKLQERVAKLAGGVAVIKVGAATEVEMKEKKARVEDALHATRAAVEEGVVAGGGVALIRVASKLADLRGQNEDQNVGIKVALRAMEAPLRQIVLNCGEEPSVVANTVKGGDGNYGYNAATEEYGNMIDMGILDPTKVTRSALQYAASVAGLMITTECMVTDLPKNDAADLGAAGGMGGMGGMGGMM
How it was run: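 Native MDH counter-screen. GroEL/ES-dMDH refolding run 60 min at 37°C, then EDTA-quenched without compound. IC50 averaged from at least triplicate.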

E. coli GroEL/ES [2] = molecular target: T1, E. coli GroEL/ES; experiment: (§2) Inhibition of Escherichia coli GroEL/GroES using Escherichia coli GroEL expressed in Escherichia coli DH5alpha cells and Escherichia coli GroES expressed in Escherichia coli BL21(DE3) cells assessed as inhibition of denatured rhodanese refolding by measuring reduction in thiocyanate production incubated for 60 mins by micro plate reader analysis
How it was run: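 Urea-denatured rhodanese bound to GroEL/GroES in folding buffer containing thiosulfate. After 60 min at 37°C, thiocyanate reaction (KCN, thiosulfate, phosphate) run, then formaldehyde quench and ferric nitrate added. Fe(SCN)3 read at 460 nm after 15 min RT, with protein-free baseline plates.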

Bacillus subtilis = experiment: Antibacterial activity against Bacillus subtilis 168 assessed as reduction in bacterial growth incubated for 6 to 8 hrs; format: functional, organism-based; conditions: subsp. subtilis str. 168
[3] = Cytotoxicity against human THLE3 cells assessed as reduction in cell viability after 48 hrs by alamar blue assay; format: cell-based; conditions: THLE3, 48 h
Staphylococcus aureus [4] = experiment: Antibacterial activity against methicillin resistant Staphylococcus aureus subsp. aureus HPV107 (ATCC BAA-44) assessed as reduction in bacterial growth incubated for 6 to 8 hrs; format: functional, organism-based
How it was run: (§3)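 Broth proliferation assay. S. aureus and MRSA grown in ATCC Medium 18, other pathogens in Brain Heart Infusion. Stagnant incubation at 37°C under breathable seal. OD600 read at mid-log (6-8 h) and corrected with bacteria-free baseline plates. EC50 by variable-slope nonlinear fit, at least triplicate.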

Escherichia coli [5] = experiment: Antibacterial activity against Escherichia coli DH5alpha assessed as reduction in bacterial growth incubated for 6 to 8 hrs; format: functional, organism-based; conditions: DH5[alpha]
[6] = system: Klebsiella pneumoniae subsp. pneumoniae; experiment: Antibacterial activity against multidrug resistant Klebsiella pneumoniae subsp. pneumoniae NCTC 9633 (ATCC 13883) assessed as reduction in bacterial growth incubated for 6 to 8 hrs; format: functional, organism-based; how it was run: as §3
E. coli GroEL/ES [7] = molecular target: T1, E. coli GroEL/ES; experiment: as §1, with “in” for “in pig heart”, “rhodanese-mediated thiocyanate” for “MDH-mediated NADH”
HSP60/HSP10 [8] = molecular target: T2, HSP60/HSP10 (Homo sapiens, UniProt P10809); experiment: Inhibition of human HSP60/HSP10 expressed in Escherichia coli Rosetta2(DE3) cells assessed as reduction in denatured pig heart MDH ATPase activity by malachite green dye based assay
T2 sequence (P10809 whole entry): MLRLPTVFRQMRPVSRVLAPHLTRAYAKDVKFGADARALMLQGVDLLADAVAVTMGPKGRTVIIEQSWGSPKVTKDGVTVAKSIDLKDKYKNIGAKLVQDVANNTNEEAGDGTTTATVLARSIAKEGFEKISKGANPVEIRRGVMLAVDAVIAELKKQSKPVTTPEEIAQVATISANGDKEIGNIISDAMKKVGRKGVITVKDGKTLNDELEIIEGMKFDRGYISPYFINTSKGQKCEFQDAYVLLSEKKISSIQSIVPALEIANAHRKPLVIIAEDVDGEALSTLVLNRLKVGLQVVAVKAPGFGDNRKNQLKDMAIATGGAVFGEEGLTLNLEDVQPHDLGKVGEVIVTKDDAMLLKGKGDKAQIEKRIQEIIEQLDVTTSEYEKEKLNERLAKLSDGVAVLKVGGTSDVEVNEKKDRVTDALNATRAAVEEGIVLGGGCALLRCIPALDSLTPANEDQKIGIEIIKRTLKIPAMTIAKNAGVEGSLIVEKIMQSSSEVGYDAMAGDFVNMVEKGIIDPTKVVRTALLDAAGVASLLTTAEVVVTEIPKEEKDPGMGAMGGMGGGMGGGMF
T2 sequence (P61604 whole entry, further chain): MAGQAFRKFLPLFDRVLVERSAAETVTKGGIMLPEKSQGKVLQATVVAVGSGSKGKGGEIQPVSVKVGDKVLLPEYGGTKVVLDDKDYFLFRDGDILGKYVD

Pseudomonas aeruginosa = experiment: Antibacterial activity against multidrug resistant Pseudomonas aeruginosa NCTC 10332 (ATCC 10145) assessed as reduction in bacterial growth incubated for 6 to 8 hrs; format: functional, organism-based; how it was run: as §3
Escherichia coli [9] = experiment: Antibacterial activity against Escherichia coli SM101 assessed as reduction in bacterial growth incubated for 12 hrs by UV-Vis spectrophotometric analysis; format: functional, organism-based; conditions: SM101, 12 h
E. coli GroEL/ES [10] = molecular target: T1, E. coli GroEL/ES; experiment: Inhibition of Escherichia coli GroEL/GroES using Escherichia coli GroEL expressed in Escherichia coli DH5alpha cells and Escherichia coli GroES expressed in Escherichia coli BL21(DE3) cells assessed as reduction in denatured pig heart MDH ATPase activity by malachite green dye based assay
Enterobacter cloacae = experiment: Antibacterial activity against multidrug resistant Enterobacter cloacae subsp. cloacae CDC 442-68 (ATCC 13047) assessed as reduction in bacterial growth incubated for 6 to 8 hrs; format: functional, organism-based; how it was run: as §3
Enterococcus faecium = experiment: Antibacterial activity against multidrug resistant Enterococcus faecium NCTC 7171 (ATCC 19434) assessed as reduction in bacterial growth incubated for 6 to 8 hrs; format: functional, organism-based; how it was run: as §3
E. coli GroEL/ES [11] = molecular target: T1, E. coli GroEL/ES; experiment: as §2, with “pig heart MDH” for “rhodanese”, “NADH” for “thiocyanate”
How it was run: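 Denatured MDH (guanidine-HCl/DTT, 30 min RT) bound to GroEL with GroES in Tris pH 7.4, KCl, MgCl2, DTT buffer. 60 min at 37°C, EDTA quench to 100 mM. Refolded MDH activity read with mesoxalate/NADH at 340 nm. Log-averaged IC50 from replicates.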

HSP60/HSP10 [12] = molecular target: T2, HSP60/HSP10; experiment: Inhibition of human HSP60/HSP10 expressed in Escherichia coli Rosetta2(DE3) cells assessed as inhibition of denatured pig heart MDH refolding by measuring reduction in NADH production incubated for 60 mins by micro plate reader analysis
How it was run: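 Pig heart MDH was denatured in guanidine-HCl (dMDH) and complexed with HSP60, then HSP10, in Tris pH 7.4/KCl/MgCl2/DTT buffer. EDTA quench (100 mM final); refolded MDH activity was followed with mesoxalate/NADH at 340 nm.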

Acinetobacter baumannii = experiment: Antibacterial activity against multidrug resistant Acinetobacter baumannii 2208 (ATCC 19606) assessed as reduction in bacterial growth incubated for 6 to 8 hrs; format: functional; how it was run: as §3
Staphylococcus aureus [13] = experiment: Antibacterial activity against methicillin susceptible Staphylococcus aureus subsp. aureus Seattle 1945 (ATCC 25923) assessed as reduction in bacterial growth incubated for 6 to 8 hrs
Escherichia coli [14] = experiment: Antibacterial activity against acrB-deficient Escherichia coli MC4100 assessed as reduction in bacterial growth incubated for 6 to 8 hrs; format: functional, organism-based
HEK293 = experiment: Cytotoxicity against HEK293 cells assessed as reduction in cell viability after 48 hrs by alamar blue assay; format: cell-based; conditions: Homo sapiens, HEK293, 48 h

SMILES	IC50 (E. coli GroEL/ES [1])	IC50 (E. coli GroEL/ES [2])	EC50 (Bacillus subtilis)	EC50 [3]	EC50 (Staphylococcus aureus [4])	EC50 (Escherichia coli [5])	EC50 [6]	IC50 (E. coli GroEL/ES [7])	IC50 (HSP60/HSP10 [8])	EC50 (Pseudomonas aeruginosa)	EC50 (Escherichia coli [9])	IC50 (E. coli GroEL/ES [10])	EC50 (Enterobacter cloacae)	EC50 (Enterococcus faecium)	IC50 (E. coli GroEL/ES [11])	IC50 (HSP60/HSP10 [12])	EC50 (Acinetobacter baumannii)	EC50 (Staphylococcus aureus [13])	EC50 (Escherichia coli [14])	EC50 (HEK293)
O=C(/C=C/c1ccc([N+](=O)[O-])cc1)c1ccc(O)c(O)c1	> 62.5 µM	0.83 µM	> 100 µM	9.9 µM	40 µM	> 100 µM	> 100 µM	12 µM	> 250 µM	> 100 µM	48 µM	216 µM	> 100 µM	> 100 µM	1.2 µM	5.2 µM	> 100 µM	23 µM	> 100 µM	12 µM
Nc1nnc(SCC(=O)c2ccc(-c3ccccc3)cc2)s1	> 62.5 µM	79 µM	> 100 µM	> 100 µM	> 100 µM	> 100 µM	> 100 µM	–	> 250 µM	> 100 µM	> 100 µM	107 µM	> 100 µM	> 100 µM	–	> 100 µM	> 100 µM	> 100 µM	> 100 µM	> 100 µM
O=C(/C=C/c1ccco1)c1ccc(NC(=O)c2cccs2)cc1	> 62.5 µM	2.3 µM	> 100 µM	34 µM	61 µM	> 100 µM	> 100 µM	> 100 µM	> 250 µM	> 100 µM	> 100 µM	> 250 µM	> 100 µM	> 100 µM	3.6 µM	8.2 µM	> 100 µM	> 100 µM	> 100 µM	55 µM
O=C(/C=C/c1cccc([N+](=O)[O-])c1)c1ccc(NC(=O)c2ccco2)cc1	> 62.5 µM	1.4 µM	> 100 µM	> 100 µM	> 100 µM	> 100 µM	> 100 µM	> 100 µM	> 250 µM	> 100 µM	76 µM	80 µM	> 100 µM	> 100 µM	0.93 µM	1.6 µM	> 100 µM	> 100 µM	> 100 µM	> 100 µM
O=C(CC1Nc2cccc3cccc(c23)NC1=O)Nc1cccc([N+](=O)[O-])c1 (stereo not drawn)	> 62.5 µM	11 µM	72 µM	61 µM	54 µM	> 100 µM	> 100 µM	10 µM	> 250 µM	> 100 µM	68 µM	217 µM	> 100 µM	15 µM	42 µM	> 100 µM	> 100 µM	84 µM	> 100 µM	62 µM
O=C1/C(=C/c2ccc(O)c(O)c2)SC(=S)N1c1ccc(O)cc1	> 62.5 µM	0.58 µM	25 µM	16 µM	9.1 µM	> 100 µM	> 100 µM	14 µM	> 250 µM	> 100 µM	27 µM	> 250 µM	> 100 µM	90 µM	0.69 µM	4.9 µM	58 µM	14 µM	92 µM	23 µM
